Assay outcomes (PubChem)
697 NFkB inh: inhibitors of the PMA/ionomycin-induced NF-kB reporter in 697 B cells; inhibition, % at 4 µM; 697 B-cell NF-kB luciferase reporter, 16 h; hit rate 0.33% among 330,000; AID 435022; in the data active = inhibition above about 35%
Gli-Sufu antag: Gli-Sufu pathway antagonism; inhibition, % at 5 µM; Sufu-KO-LIGHT fibroblasts, Gli luciferase reporter luminescence; hit rate 0.74% among 340,000;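 active = inhibition above about 55%, limit read from the data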;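 also: 0% = DMSO-treated cells and 100% = wells with medium but no cells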
Jurkat NFkB inh: inhibitors of the PMA/ionomycin-induced NF-kB reporter in Jurkat cells; PMA/ionomycin-induced NF-kB luciferase reporter, luminescence; inhibition, % at 4 µM; hit rate 0.53% among 330,000; AID 435003; in the data active = inhibition above about 50%
NR2E3 ag-1: activates human NR2E3 receptor | Q9Y5X4 | CHO-S Gal4-NCOR/VP16-NR2E3 two-hybrid, luciferase | inhibition of corepressor binding, % at 3.98 µM | hit rate 0.35% among 360,000 | AID 602229;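 active = inhibition above the mean of all tested compounds plus 3 SD, cut at about 70% in these data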;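 also: 0% = DMSO with NR2E3 transfected cells and 100% = cells lacking NR2E3 construct; higher means lower luciferase signal from less NR2E3 corepressor binding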
Target sequence (Q9Y5X4 whole entry, looked up, the tested form may be a part): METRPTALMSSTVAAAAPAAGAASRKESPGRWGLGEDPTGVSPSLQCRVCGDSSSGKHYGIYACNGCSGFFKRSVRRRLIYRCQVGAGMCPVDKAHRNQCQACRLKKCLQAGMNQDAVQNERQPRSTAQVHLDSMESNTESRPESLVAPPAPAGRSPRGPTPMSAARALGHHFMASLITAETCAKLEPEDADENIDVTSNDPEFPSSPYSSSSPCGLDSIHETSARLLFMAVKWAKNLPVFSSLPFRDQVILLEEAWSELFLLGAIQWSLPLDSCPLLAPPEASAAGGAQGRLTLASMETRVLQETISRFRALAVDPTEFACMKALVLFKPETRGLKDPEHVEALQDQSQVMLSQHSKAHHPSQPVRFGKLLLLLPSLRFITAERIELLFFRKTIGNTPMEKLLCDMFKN
GalR3 antagonist: antagonists of human GalR3. AID 651719. O60755. HEK293 GalR3-CNG cAMP membrane potential fluorescence; galR3 body fused to GalR1 C-terminus. hit rate 0.44% among 360,000. inhibition, % at 3 µM;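 active = inhibition above the screen-wide average plus 3 SD, cut at about 13% in these data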;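 also: forskolin and galanin both at EC90 stimulate the cells; cAMP rise reported by CNG channel membrane potential dye signal; 0% = forskolin plus galanin with DMSO and 100% = forskolin alone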
NR2E3 ag-2: NR2E3 (human) agonism; GST-NR2E3/biotin-RetCOR TR-FRET, 1536-well; hit rate 0.12% among 320,000; Q9Y5X4; inhibition of corepressor binding, % at 4.78 µM;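 active = percent inhibition above the cutoff of mean plus 3 SD of all tested compounds, set per screening campaign, cut at about 20% in these data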;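 also: 0% = DMSO wells and 100% = biotin wells as full block of FRET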
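Format: 1536-well format; test system: GST-NR2E3 and biotin-RetCOR proteins; read-out basis: percent inhibition of TR-FRET ratio; timing: 5 h incubation at 4 °C; detection: time-resolved FRET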
Jurkat NFkB conf: inhibitors of the PMA/ionomycin-induced NF-kB reporter in Jurkat cells, retest | shares compounds with Jurkat NFkB inh | Jurkat NF-kB luciferase, 16 h | inhibition, % at 4 µM | hit rate 27% among 2,700;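 active = inhibition reaching about 45% at 4 µM in either replicate, limit read from the data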;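 also: plate controls were PMA/ionomycin stimulated DMSO wells for no effect and unstimulated DMSO wells for full effect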
697 NFkB conf: lowers PMA/ionomycin-induced NF-kB signal in 697 B cells | shares compounds with 697 NFkB inh | 697 B-cell NF-kB luciferase, 16 h | inhibition, % at 4 µM | hit rate 35% among 2,000; in the data active = inhibition mostly above about 28%, no sharp cut-off; inactive = mostly below about 22%
Starred values were filed as active, the others as inactive. In the library only some 1.8% were active in any assay of this set; here they are far more common.

For COc1cccc(/C=C/C(=O)Nc2ccc3c(c2)OCCO3)c1OC the results were 697 NFkB inh -52, Gli-Sufu antag -60, Jurkat NFkB inh -183, NR2E3 ag-1 -109, GalR3 antagonist -1, NR2E3 ag-2 -4 and Jurkat NFkB conf -108.
Cc1ccc(-c2cc(-c3ccc(C)cc3O)[nH]n2)cc1 was read as 697 NFkB inh -261, Gli-Sufu antag -89, Jurkat NFkB inh -200, NR2E3 ag-1 -98, GalR3 antagonist -8, NR2E3 ag-2 3, Jurkat NFkB conf -107 and 697 NFkB conf -272.
For CC(OC(=O)c1c2c(nc3ccccc13)/C(=C\c1ccc3c(c1)OCO3)CCC2)C(=O)Nc1ccc(S(N)(=O)=O)cc1 (configuration not stated) the results were Gli-Sufu antag -7 and NR2E3 ag-1 -11.
`C(=C\c1nc(-c2ccccc2)no1)/c1ccccc1` gave 697 NFkB inh -202, Jurkat NFkB inh -152, NR2E3 ag-1 -142, GalR3 antagonist -5, NR2E3 ag-2 4 and Jurkat NFkB conf -82.
Screening CN(c1cccnc1)c1ccc(NC(=O)Cc2cn(Cc3ccccc3)c3ccccc23)cc1Br returned GalR3 antagonist -6.
Screening Cc1cc(-c2ccccc2)n2ncc(-c3ccccc3)c2n1 returned 697 NFkB inh inactive, Gli-Sufu antag -36, Jurkat NFkB inh -202, NR2E3 ag-1 -43, GalR3 antagonist -4, NR2E3 ag-2 0, Jurkat NFkB conf -91 and 697 NFkB conf inactive.
`COC(=O)C1=C(C)N(Cc2ccc(F)cc2)C(=S)NC1c1cccc(Br)c1` (configuration not stated) gave GalR3 antagonist -7.
Screening O=C(Nc1nc(-c2ccc(F)c(F)c2)cs1)c1ccc(OCC2CCCO2)cc1 (configuration not stated) returned 697 NFkB inh 50*, Gli-Sufu antag 12, Jurkat NFkB inh 58*, NR2E3 ag-1 -20, GalR3 antagonist -7, NR2E3 ag-2 1, Jurkat NFkB conf 63* and 697 NFkB conf 33*.
COc1cc(-c2nc3n(n2)C(c2ccc(F)cc2)C2=C(CCCC2=O)N3)cc(OC)c1OC (configuration not stated) was read as 697 NFkB inh 37*, Gli-Sufu antag 19, Jurkat NFkB inh 16, NR2E3 ag-1 19, GalR3 antagonist -5, NR2E3 ag-2 -3 and 697 NFkB conf 33*.
`Fc1ccc(-c2cn(-c3ccccc3)c3[n+]2CCS3)cc1` gave 697 NFkB inh -30, Gli-Sufu antag 21, Jurkat NFkB inh 4, NR2E3 ag-1 12, GalR3 antagonist 2 and NR2E3 ag-2 1.
`O=C(Cc1ccc(NC(=O)C2CCCN(C(=O)c3ccccc3)C2)cc1)Nc1cccc(C(=O)N2CCCCC2)c1` (configuration not stated) gave GalR3 antagonist 1.
`COc1ccccc1/C=C\C(=O)NCC(=O)N/N=C(\C)Cc1ccccc1` gave 697 NFkB inh 3, Gli-Sufu antag 8, Jurkat NFkB inh 1, NR2E3 ag-1 13, GalR3 antagonist 4 and NR2E3 ag-2 2.
Screening COC(=O)C1=C(C)N(Cc2ccccc2C(F)(F)F)C(=NCc2ccc(C(F)(F)F)cc2)NC1c1cccc(F)c1 (configuration not stated) returned GalR3 antagonist -8.
For C/C(=N\NC(=O)c1c(Br)c(C)nn1C)c1cccc(NC(=O)C2CCC2)c1 the results were 697 NFkB inh 11, Gli-Sufu antag -3, Jurkat NFkB inh -5, NR2E3 ag-1 2, GalR3 antagonist 0 and NR2E3 ag-2 3.
Screening COC(=O)C(C)Sc1nc2c(c(=O)n(C)c(=O)n2C)n1CCC(C)C (configuration not stated) returned 697 NFkB inh -11, Gli-Sufu antag 2, Jurkat NFkB inh 4, NR2E3 ag-1 -14, GalR3 antagonist 2 and NR2E3 ag-2 7.
Screening CCCSc1nnc(Sc2nnnn2-c2ccccc2)s1 returned 697 NFkB inh -30, Gli-Sufu antag 30, Jurkat NFkB inh 87*, NR2E3 ag-1 -15, GalR3 antagonist -7, NR2E3 ag-2 4 and Jurkat NFkB conf 61*.
For C[C@@H]1CN([C@H](C)CO)S(=O)(=O)c2ccc(Br)cc2O[C@H]1CN(C)CC1CCOCC1 the results were GalR3 antagonist -7.
COc1ccc(C2CC(C(F)(F)F)n3nc(C(=O)O)c(Cl)c3N2)cc1OC (configuration not stated) was read as 697 NFkB inh -2, Gli-Sufu antag 2, Jurkat NFkB inh -7, NR2E3 ag-1 -12, GalR3 antagonist 1 and NR2E3 ag-2 -2.
`O=C(Nc1ccccc1)c1ccc(-c2ccccc2)s1` gave 697 NFkB inh 9, Gli-Sufu antag -25, Jurkat NFkB inh -194, NR2E3 ag-1 -32, GalR3 antagonist -6, NR2E3 ag-2 -12 and Jurkat NFkB conf -66.
Screening Cc1csc(NC(=O)c2oc3ccccc3c2C)n1 returned 697 NFkB inh -193, Gli-Sufu antag -54, Jurkat NFkB inh -195, NR2E3 ag-1 -92, GalR3 antagonist -2, NR2E3 ag-2 0 and Jurkat NFkB conf -91.
`N=c1c(-c2nc3ccccc3[nH]2)cc(C(=O)c2cccs2)nn1-c1ccccc1` gave 697 NFkB inh -33, Gli-Sufu antag 8, Jurkat NFkB inh -17, NR2E3 ag-1 21 and NR2E3 ag-2 -3.
For O=C(c1ccc(Br)cc1)c1cc([N+](=O)[O-])ccc1N1CCOCC1 the results were 697 NFkB inh -43, Gli-Sufu antag 22, Jurkat NFkB inh 72*, NR2E3 ag-1 -8, GalR3 antagonist -5, NR2E3 ag-2 2 and Jurkat NFkB conf 51*.
For COCCCNC(=O)C1CCC(CNS(=O)(=O)c2ccc3c(c2)CC(C)N3C(=O)C2CC2)CC1 (configuration not stated) the results were 697 NFkB inh 26, Gli-Sufu antag -3, Jurkat NFkB inh 1, NR2E3 ag-1 -5, GalR3 antagonist 4 and NR2E3 ag-2 3.
`O=C(Nc1ccc(O)cc1)c1c(O)c2c([nH]c1=O)CCCC2` gave 697 NFkB inh -469, Gli-Sufu antag -58, Jurkat NFkB inh -95, NR2E3 ag-1 -103, GalR3 antagonist -5 and 697 NFkB conf -261.
`O=C(Nc1ccc(N2CCCC2)cc1)c1cccc(Cl)c1` gave 697 NFkB inh -266, Gli-Sufu antag -24, Jurkat NFkB inh -119, NR2E3 ag-1 -220, GalR3 antagonist -1, NR2E3 ag-2 0 and 697 NFkB conf -27.
Cc1ccc2nc(-c3ccc(SCC(=O)Nc4ccc5c(c4)OCCO5)nc3)[nH]c2c1 was read as 697 NFkB inh -8, Gli-Sufu antag 5, Jurkat NFkB inh -153, NR2E3 ag-1 -27, GalR3 antagonist -12, NR2E3 ag-2 -1 and Jurkat NFkB conf -123.
